# Source: article PMC11345372 (ESMO Open, 2024)
# Entries after “also recorded” stand apart in the source; their conditions may differ. Read-outs that look alike come from different tables or passages of the source.
# B1: spartalizumab: humanized immunoglobulin G4 (IgG4) anti-programmed cell death protein-1 (anti–PD-1) monoclonal antibody (antibody, chains of the INN, looked up, V domains shown)
# VH: EVQLVQSGAEVKKPGESLRISCKGSGYTFTTYWMHWVRQATGQGLEWMGNIYPGTGGSNFDEKFKNRVTITADKSTSTAYMELSSLRSEDTAVYYCTRWTTGTGAYWGQGTTVTVSS
# VL: EIVLTQSPATLSLSPGERATLSCKSSQSLLDSGNQKNFLTWYQQKPGQAPRLLIYWASTRESGVPSRFSGSGSGTDFTFTISSLEAEDAATYYCQNDYSYPYTFGQGTKVEIK
# How the values were obtained:
# [1] = Serum pharmacokinetics after intratumoral LHC165, LC-MS/MS, non-compartmental; assay type: in vivo, human
# Outline: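 Serum concentrations of the TLR-7 agonist were measured by validated LC-MS/MS after intratumoral dosing at 100-600 μg Q2W. Dosing was alone or with anti-PD-1 antibody 400 mg IV Q4W. Parameters (Cmax, AUClast, terminal t½) were derived by non-compartmental analysis on C1D1 and C2D15. Geometric CV% was reported.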
# [2] = system: adult patients with advanced solid tumors; assay: Dose escalation: DLT, MTD and recommended dose for expansion; assay type: in vivo, human
# Outline: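 Escalation was guided by an adaptive Bayesian hierarchical logistic regression model with escalation-with-overdose-control. Dosing started at 100 μg and tested 100, 200, 400 and 600 μg intratumoral TLR-7 agonist biweekly, alone or with anti-PD-1 antibody 400 mg IV on day 1 of each 28-day cycle. AEs were graded by CTCAE v4.03. All treated patients formed the safety set. Data cut-off was 30 June 2022.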
# [3] = system: advanced solid tumors; assay: Antitumor activity per iRECIST; assay type: in vivo, human; conditions: all patients, groups pooled
# Outline: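 Adults with advanced solid tumours received the TLR-7 agonist intratumorally, 100-600 μg on days 1 and 15 of 28-day cycles 1-2 and 5-6, alone or with anti-PD-1 antibody 400 mg IV Q4W. Response was assessed per iRECIST. iORR and iDCR are given with 90% Clopper–Pearson exact CIs. iPFS was estimated by Kaplan–Meier with median, 90% CI and 3-24-month rates, summarised by treatment group.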
# [4] = system: adult patients with advanced solid tumors
# [5] = Aluminum level monitoring; assay type: in vivo, human; conditions: for Aluminum level, mean (standard deviation): baseline 0.26 (0.088)
# [6] = system: advanced solid tumors; assay: Antitumor activity per RECIST v1.1; assay type: in vivo, human
# Outline: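 Open-label phase I/Ib in adults (≥18 y, ECOG ≤2, RECIST-measurable disease, progressed on or intolerant to standard care). The TLR-7 agonist, 100-600 μg, was given intratumorally on days 1 and 15 of 28-day cycles 1-2 and 5-6, with a pause in cycles 3-4. Combination patients also received anti-PD-1 antibody 400 mg IV over 30 min Q4W. ORR and DCR (CR+PR+SD) are given with 90% Clopper–Pearson exact CIs. PFS uses Kaplan–Meier with median, 90% CI and landmark rates.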
# [7] = system: patients with solid tumors; conditions: IT; including grade 3/4 cytokine release syndrome, pyrexia, fatigue, chills, decreased lymphocyte count, nausea, injection-site pain; cited from earlier work
# [8] = system: advanced anaplastic thyroid carcinoma; conditions: immune-related response criteria; cited from earlier work
# [9] = all grades, all patients N = 45 (SA and combination groups pooled)
# [10] = all grades, by treatment group (SA n = 21; combination n = 24)
# [11] = grade ≥3, all patients N = 45 (SA and combination groups pooled)
# [12] = grade ≥3, by treatment group (SA n = 21; combination n = 24)
# [13] = overall, 45 patients, groups pooled
# [14] = RECIST v1.1, all patients N = 45 (SA and combination groups pooled)
# [15] = RECIST v1.1, all patients, groups pooled
# [16] = RECIST v1.1, by treatment group
# [17] = RECIST v1.1, by treatment group (SA n = 21; combination n = 24)
molecule,measurement,setting,value
Cc1cc(OCCOCCC(F)(F)P(=O)(O)O)ccc1CCc1cnc2c(N)nc3cc(CCC(=O)O)ccc3c2c1 [LHC165],Dose dependence of Cmax and AUClast,[1]; 100-600 μg IT,increased in a dose-dependent manner
same,Accumulation in serum LHC165 after multiple IT injections,[1]; Cmax and AUClast between C1D1 and C2D15 comparable,No accumulation
same,Drug–drug interaction between LHC165 and spartalizumab,[1]; comparable exposure between SA and combination groups,No evidence of drug–drug interaction
same,MTD,"[2]; LHC165 100-600 μg biweekly IT, SA and with spartalizumab 400 mg Q4W",No maximum tolerated dose was reached; also recorded: not reached
same,Recommended dose for expansion (RDE),"[2]; biweekly IT, as SA and in combination with spartalizumab 400 mg Q4W",600 µg
same,DLTs observed during dose escalation,[2]; combination: two episodes of grade 3 pancreatitis at LHC165 400 μg,No DLTs
same,Overall median immune-related PFS (iPFS),[3],1.7 months
same,"Patients with at least one AE of any grade, regardless of relationship with LHC165 or spartalizumab","[4]; 40 of 45 patients, SA and combination groups pooled",88.9%
same,Most common non-SAE: anemia,"[4]; 45 patients, groups pooled",24.4%
same,Most common non-SAE: pyrexia,"[4]; 45 patients, groups pooled",37.8%
same,"Patients with at least one SAE, regardless of relationship","[4]; 45 patients, groups pooled",22.2%
same,SAE suspected to be related to LHC165 and spartalizumab: grade 3 pancreatitis,"[4]; 45 patients, groups pooled",2.2%
same,"SAE suspected to be related to the study drug: grade 3 pancreatitis, number of patients","[4]; 45 patients, groups pooled",1 n
same,"Patients with treatment-related AEs (TRAEs, all grades)","[4]; across all dose levels, 16 of 45 patients, groups pooled",35.6%
same,Patients with non-SAEs (≥10%),"[4]; across all dose levels, 40 of 45 patients, groups pooled",88.9%
same,Drug-related AE: asthenia,"[4]; all 45 patients, groups pooled",4.4%
same,Drug-related AE: chills,"[4]; all 45 patients, groups pooled",11.1%
same,Drug-related AE: pruritus,"[4]; all 45 patients, groups pooled",13.3%
same,Drug-related AE: pyrexia,"[4]; all 45 patients, groups pooled",22.2%
same,"Asthenia, treatment-related AE",[4]; [9],2 (4.4) n (%)
same,"Chills, treatment-related AE",[4]; [9],5 (11.1) n (%)
same,"Pruritus, treatment-related AE",[4]; [9],6 (13.3) n (%)
same,"Pyrexia, treatment-related AE",[4]; [9],10 (22.2) n (%)
same,TRAEs leading to discontinuation: pancreatitis,[4]; [9],1 (2.2) n (%)
same,≥1 AE suspected to be related to LHC165 or spartalizumab,[4]; [9],16 (35.6) n (%)
same,"Asthenia, treatment-related AE",[4]; [10],0 n (%)
same,"Chills, treatment-related AE",[4]; [10],1 (4.8) n (%)
same,"Pruritus, treatment-related AE",[4]; [10],0 n (%)
same,"Pyrexia, treatment-related AE",[4]; [10],2 (9.5) n (%)
same,TRAEs leading to discontinuation: pancreatitis,[4]; [10],0 n (%)
same,≥1 AE suspected to be related to LHC165 or spartalizumab,[4]; [10],2 (9.5) n (%)
same,Patients with one or more TRAE,[4]; by treatment group (2 of 21; 14 of 24),9.5%
same,Patients with at least one treatment permanent discontinuation by reason: adverse event,[4]; by treatment group (SA n = 21; combination n = 24),2 (9.5) n (%)
same,Patients who discontinued study treatment due to AE,"[4]; by treatment group, SA: hypotension, not related, combination: pancreatitis, DLT",4.8%
same,Patients who discontinued study treatment due to death,"[4]; by treatment group, not related to treatment (respiratory failure; fatal septic shock)",4.8%
same,"Asthenia, treatment-related AE",[4]; [11],0 n (%)
same,"Chills, treatment-related AE",[4]; [11],0 n (%)
same,"Pruritus, treatment-related AE",[4]; [11],0 n (%)
same,"Pyrexia, treatment-related AE",[4]; [11],0 n (%)
same,TRAEs leading to discontinuation: pancreatitis,[4]; [11],1 (2.2) n (%)
same,≥1 AE suspected to be related to LHC165 or spartalizumab,[4]; [11],0 n (%)
same,"Asthenia, treatment-related AE",[4]; [12],0 n (%)
same,"Chills, treatment-related AE",[4]; [12],0 n (%)
same,"Pruritus, treatment-related AE",[4]; [12],0 n (%)
same,"Pyrexia, treatment-related AE",[4]; [12],0 n (%)
same,TRAEs leading to discontinuation: pancreatitis,[4]; [12],0 n (%)
same,≥1 AE suspected to be related to LHC165 or spartalizumab,[4]; [12],0 n (%)
same,AE leading to dose interruption or dose adjustment: aspartate aminotransferase increased,[4]; [13],4.4%
same,Patients with at least one AE leading to dose interruption or dose adjustment,[4]; [13],11.1%
same,Patients with at least one AE leading to treatment discontinuation,[4]; [13],4.4%
same,"AEs leading to dose interruption or dose adjustment, each of: alanine aminotransferase increased, fatigue, gastroesophageal reflux disease, hyponatremia, suspected COVID-19","[4]; overall, 45 patients, groups pooled, each term",2.2%
same,AEs specific to aluminum toxicity,[5]; LHC165 adsorbed to aluminum hydroxide,No AEs specific to aluminum toxicity were reported
same,"Aluminum level, mean (standard deviation)",[5]; cycle 1 day 15 (C1D15),0.24 (0.087) μmol/L
same,"Aluminum level, mean (standard deviation)",[5]; end of treatment,0.30 (0.128) μmol/L
same,Maximum observed aluminum value during the study,[5]; mild elevation levels >1.85 μmol/L,0.520 µmol
same,Median PFS,"[6]; RECIST v1.1, Kaplan–Meier, by treatment group, listed as LHC165 SA",1.4 months
same,Best overall response: CR,[6]; [14],0 n (%)
same,Best overall response: PD,[6]; [14],27 (60.0) n (%)
same,Best overall response: PR,[6]; [14],3 (6.7) n (%)
same,Best overall response: SD,[6]; [14],5 (11.1) n (%)
same,Best overall response: Unknown,[6]; [14],10 (22.2) n (%)
same,DCR (CR + PR + SD),[6]; [14],8 (17.8) n (%)
same,ORR (CR + PR),[6]; [14],3 (6.7) n (%)
same,DCR / disease control,[6]; [15],17.8%
same,ORR (CR + PR) across all tumor types,[6]; [15],6.7%
same,Best overall response PD,[6]; [16],66.7%
same,Best overall response PR,[6]; [16],4.8%
same,Best overall response unknown (UNK),[6]; [16],28.6%
same,Best overall response: CR,[6]; [17],0 n (%)
same,Best overall response: PD,[6]; [17],14 (66.7) n (%)
same,Best overall response: PR,[6]; [17],1 (4.8) n (%)
same,Best overall response: SD,[6]; [17],0 n (%)
same,Best overall response: Unknown,[6]; [17],6 (28.6) n (%)
same,DCR (CR + PR + SD),[6]; [17],1 (4.8) n (%)
same,ORR (CR + PR),[6]; [17],1 (4.8) n (%)
same,"DOR, median (range)","[6]; RECIST v1.1, responders by treatment group",3.81 (3.8-3.8) months
same,"DOR, median (range)","[6]; RECIST v1.1, responders, all patients (SA and combination groups pooled)",13.77 (3.8-29.7) months
same,Overall median PFS,"[6]; all patients, groups pooled",1.7 months
same,Patients who discontinued study treatment due to progressive disease,[6]; by treatment group,71.4%
CCCCCCCCCCCCCCCCCC(=O)NCCCCOn1c(CCCC)nc2c(N)nc3ccccc3c21 [MEDI9197],Toxicities,[7],tolerable toxicities
B1,Overall response rate (ORR),[8],24%
